From ChEMBL document CHEMBL3124880, “4-(3-Chloro-5-(trifluoromethyl)pyridin-2-yl)-N-(4-methoxypyridin-2-yl)piperazine-1-carbothioamide (ML267), a potent inhibitor of bacterial phosphopantetheinyl transferase that attenuates secondary metabolism and thwarts bacterial growth” (J Med Chem, 2014)
Converted amounts (≈) assume the structure as drawn. The source made the active and inactive calls. No cut-off for these calls is given here.

Experiments:
Candida albicans = assay: Antifungal activity against fluconazole-resistant Candida albicans ATCC 96901 assessed as growth inhibition at 0.8 to 100 ug/mL after 48 hrs by resazurin dye-based assay; format: functional, organism-based
How it was run: (§1)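 Broth microdilution. Inoculum from overnight liquid cultures or 2-day colonies, ~1 × 10^3 cfu per well. Compound in DMSO added to cation-adjusted Mueller Hinton II broth (bacteria) or RPMI 1640 (fungi). Incubated at 30–37 °C for 16–20 h, or 48 h for fungi.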

Staphylococcus aureus [1] = assay: Antibacterial activity against community-acquired methicillin-resistant Staphylococcus aureus USA500 assessed as growth inhibition at 0.8 to 100 ug/mL after 16 to 20 hrs by resazurin dye-based assay; format: functional, organism-based; how it was run: as §1
Bacillus subtilis [2] = assay: Antibacterial activity against Bacillus subtilis OKB105 assessed as growth inhibition at 1.7 ug/mL after 16 to 20 hrs by resazurin dye-based assay; format: functional, organism-based
Bacillus subtilis [3] = assay: Antibacterial activity against Bacillus subtilis 168 assessed as growth inhibition after 16 to 20 hrs by resazurin dye-based assay; format: functional; settings: subsp. subtilis str. 168
How it was run: (§2)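 Broth microdilution. Test article from 1 μL DMSO in 50 μL cation-adjusted Mueller Hinton II (bacteria) or RPMI 1640 (fungi), plus ~1×10^3 cfu inoculum in the same medium. Incubated 16–20 h at 30–37 °C (48 h for fungi). MIC scored visually as the first well without growth; resazurin added for imaging.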

Bacillus subtilis [4] = assay: Antibacterial activity against Bacillus subtilis HM489 assessed as growth inhibition at 1.7 ug/mL after 16 to 20 hrs by resazurin dye-based assay; format: functional, organism-based; how it was run: as §2
[5] = target: T1, L-aminoadipate-semialdehyde dehydrogenase-phosphopantetheinyl transferase (Homo sapiens) (UniProt Q9NRN7); assay: Inhibition of human PPTase up to 125 uM by gel-based fluorescence assay
T1 sequence (whole entry): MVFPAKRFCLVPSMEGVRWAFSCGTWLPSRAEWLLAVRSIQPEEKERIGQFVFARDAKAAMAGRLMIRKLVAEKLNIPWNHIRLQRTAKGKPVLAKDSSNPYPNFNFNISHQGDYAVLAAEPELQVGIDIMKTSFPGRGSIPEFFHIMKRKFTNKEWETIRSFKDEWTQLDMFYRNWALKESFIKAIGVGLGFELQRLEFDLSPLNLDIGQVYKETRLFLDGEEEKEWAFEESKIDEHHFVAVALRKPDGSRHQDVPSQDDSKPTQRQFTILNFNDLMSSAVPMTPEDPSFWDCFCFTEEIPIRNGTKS

Bacillus subtilis [6] = assay: Antibacterial activity against Bacillus subtilis HM489 assessed as cellular ATP content after 5 hrs by BacTiter-Glo assay; format: functional, organism-based; settings: HM489, 5 h
HepG2 = assay: Cytotoxicity against human HepG2 cells assessed as cellular ATP content after 48 hrs by CellTiter-Glo assay; format: cell-based; settings: HepG2, 48 h
How it was run: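 HepG2 cells exposed to compound; viability read as cellular ATP by luciferase-coupled CellTiter-Glo.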

[7] = Chemical stability of the compound in PBS buffer at room temperature measured over 48 hrs by LC/MS analysis; format: physicochemical
How it was run: (§3)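 Compound held in aqueous media over pH 2–9 and in PBS and HEPES buffers, then monitored for degradation.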

[8] = Inhibition of Bacillus subtilis AcpS-PPTase using rhodamine-CoA/BHQ-2-YbbR as substrate preincubated for 15 mins followed by substrate addition by HTS assay
How it was run: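 AcpS-PPTase at 100 nM final in 50 mM HEPES-Na pH 7.6, 10 mM MgCl2, 0.01% Nonidet P-40, 0.01% BSA; compound preincubated 15 min at room temperature, then rhodamine-CoA (5 μM final) and BHQ-2-YbbR (12.5 μM final) added. Fluorescence read (525 ex/598 em) at start and after 60 min; difference gives rate.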

Staphylococcus aureus [9] = assay: Antibacterial activity against Staphylococcus aureus BK2395 in Swiss Webster mouse septicemia model assessed as increase in survival at 30 mg/kg, ip administered 4 to 48 hrs measured 3 times daily for 14 days relative to vehicle-treated control; format: functional, organism-based; parameters: dose 30 mg/kg
How it was run: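 MRSA USA500 strain BK2395 used in a mouse sepsis model. Treated animals compared with vehicle, with vancomycin as a reference treatment; survival monitored.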

Staphylococcus aureus [10] = assay: Antibacterial activity against Staphylococcus aureus isolated from kidney of 30 mg/kg, ip compound-treated Swiss Webster mouse septicemia model assessed as growth inhibition; format: functional, organism-based; parameters: dose 30 mg/kg
How it was run: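 Bacteria harvested from the kidneys of septic mice treated with vehicle or compound, five isolates taken per crude sample. MICs measured in parallel with the parental USA500 strain.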

[11] = Clearance in CD-1 mouse at 3 mg/kg, iv; format: ADME, organism-based; parameters: dose 3 mg/kg, route intravenous; settings: in vivo
How it was run: (§4)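 Male CD1 mice, 6–8 weeks old. Dosed iv at 3 mg/kg or ip at 30 mg/kg as a solution in 5% DMSO/10% Solutol in water. Plasma sampled in triplicate at eight time points over 24 h.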

[12] = AUC (infinity) in CD-1 mouse at 3 mg/kg, iv; format: ADME, organism-based; parameters: time infinity, dose 3 mg/kg, route intravenous; settings: plasma; how it was run: as §4
[13] = Cmax in CD-1 mouse at 3 mg/kg, iv; format: ADME, organism-based; parameters: dose 3 mg/kg, route intravenous; settings: in vivo; how it was run: as §4
[14] = Half life in CD-1 mouse at 30 mg/kg, ip; format: ADME, organism-based; parameters: dose 30 mg/kg, route intraperitoneal; settings: in vivo; how it was run: as §4
Liver microsome [15] = assay: Drug metabolism in human liver microsomes assessed as GSH adduct formation at 50 uM after 60 mins by LC-MS/MS analysis in presence of NADPH; format: ADME; settings: 1 h
[16] = Chemical stability of the compound in HEPES buffer at room temperature measured over 48 hrs by LC/MS analysis; format: physicochemical; how it was run: as §3
[17] = Metabolic stability in mouse liver microsomes measured over 1 hr in absence of NADPH; format: ADME, Microsome
How it was run: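 Mouse liver microsomes incubated with compound without NADPH over 1 h.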

CYP2D6 = CYP2D6 (Homo sapiens, UniProt P10635); assay: Inhibition of CYP2D6 (unknown origin) using dextromethorphan as substrate at 3 uM relative to control; format: ADME; settings: probe dextromethorphan
Sequence of CYP2D6 (P10635 whole entry): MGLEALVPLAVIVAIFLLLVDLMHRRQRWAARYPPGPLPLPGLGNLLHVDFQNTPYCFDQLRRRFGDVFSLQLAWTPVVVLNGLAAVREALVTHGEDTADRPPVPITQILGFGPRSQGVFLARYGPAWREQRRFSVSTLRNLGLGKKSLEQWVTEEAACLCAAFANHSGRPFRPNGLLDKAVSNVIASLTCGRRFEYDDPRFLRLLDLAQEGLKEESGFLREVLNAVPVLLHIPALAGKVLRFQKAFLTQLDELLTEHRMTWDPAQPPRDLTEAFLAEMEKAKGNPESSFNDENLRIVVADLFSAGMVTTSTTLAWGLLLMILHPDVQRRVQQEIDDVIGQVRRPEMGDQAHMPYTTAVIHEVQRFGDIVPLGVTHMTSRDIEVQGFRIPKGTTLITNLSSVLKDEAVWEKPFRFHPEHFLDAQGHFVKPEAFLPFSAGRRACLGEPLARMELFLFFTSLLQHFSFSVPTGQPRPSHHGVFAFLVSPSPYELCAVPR
How it was run: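 Compound at 3 μM co-incubated with CYP substrates: dextromethorphan for 2D6, 6β-hydroxytestosterone for 3A4. Percent inhibition reported; done at Pharmaron.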

Liver microsome [18] = assay: Half life in rat liver microsomes in presence of NADPH; format: ADME
How it was run: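 Liver microsomes from mouse or rat incubated with compound in the presence of NADPH. Mouse assay done at Pharmaron.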

Bacillus subtilis [19] = assay: Antibacterial activity against Bacillus subtilis OKB105 assessed as effect on cellular density at 0.53 to 1.1 ug/mL after 28 hrs; format: functional, organism-based
How it was run: (§5)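 B. subtilis OKB105 cultured with compound at 0.53 or 1.1 µg/mL against a vehicle control. Culture density and surfactin titer sampled periodically over 28 h.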

Bacillus subtilis [20] = assay: Antibacterial activity against Bacillus subtilis OKB105 assessed as inhibition of surfactin production after 28 hrs by LC-MS analysis; format: functional, organism-based; how it was run: as §5
Escherichia coli [21] = assay: Antibacterial activity against wild type Escherichia coli BW25113 assessed as growth inhibition at 1.8 to 250 ug/mL after 16 to 20 hrs by broth dilution method in presence of AcrAB-TolC inhibitor phenylarginine-beta-napthamide; format: functional
How it was run: (§6)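 E. coli BW25113 (wild type) and JW0451 (ΔacrB) tested by broth dilution in cation-adjusted Mueller Hinton II, ~1×10^3 cfu, 16–20 h. Growth shown with resazurin. Checkerboard combination with the efflux inhibitor PAβN in the wild type.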

Escherichia coli [22] = assay: Antibacterial activity against wild type Escherichia coli BW25113 assessed as growth inhibition at 1.8 to 250 ug/mL after 16 to 20 hrs by broth dilution method; format: functional; how it was run: as §6

In the case of `COc1ccnc(NC(=S)N2CCN(c3ncc(C(F)(F)F)cc3Cl)CC2)c1`, the “growth inhibition (GI)” value (Candida albicans) is reported as “inactive”, the “growth inhibition (GI)” value (Staphylococcus aureus [1]) is reported as “Active” and the “growth inhibition (GI)” value (Bacillus subtilis [2]) is reported as “Active”. The MIC (Bacillus subtilis [3]) was 2 µg/mL (≈ 4.63 µM), the “growth inhibition (GI)” value (Bacillus subtilis [4]) was “Active” and the inhibition [5] was “inactive”. For the same compound, the IC50 (Bacillus subtilis [6]) was 9.3 µM, the IC50 (HepG2) was at least 114 µM and the Stability [7] was “Stable”. The IC50 [8] was 8.1 µM, the Activity (Staphylococcus aureus [9]) was “inactive” and the “growth inhibition (GI)” value (Staphylococcus aureus [10]) was “Active”. For the same compound, the clearance [11] was 7.2 mL/min/kg, the AUC(0-inf) [12] was 6980 ng·h/mL and the Cmax [13] was 4110 ng/mL. For the same compound, the half-life [14] was 2 h, the Drug metabolism (Liver microsome [15]) was “Not Active” and the Stability [16] was “Stable”. The Stability [17] was “Stable”, the inhibition at 3 µM (CYP2D6) was 25% and the t1/2 (Liver microsome [18]) was over 0.5 h. For the same compound, the Activity (Bacillus subtilis [19]) was “inactive”, the inhibition (Bacillus subtilis [20]) was “Dose-dependent effect” and the “growth inhibition (GI)” value (Escherichia coli [21]) was “Active”. The “growth inhibition (GI)” value (Escherichia coli [22]) was “inactive”.
